# Assay results: ChEMBL document CHEMBL1641411, “Synthesis and optimization of novel 4,4-disubstituted cyclohexylbenzamide derivatives as potent 11β-HSD1 inhibitors” (Bioorg Med Chem Lett, 2011)
# The source made the active and inactive calls. No cut-off for these calls is given here.
# Key:
# [1] = Metabolic stability in rat liver microsomes assessed as compound turnover at 30 mins; type: ADME, Microsome; conditions: read-out: Stability
# Outline: (§1)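 Compounds incubated with human or rat liver microsomes; percent turnover of parent measured at 30 min.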
# [2] = Metabolic stability in human liver microsomes assessed as compound turnover at 30 mins; type: ADME, Microsome; conditions: read-out: Stability; outline: as §1
# [3] = molecular target: T1, Nuclear receptor subfamily 1 group I member 2 (Homo sapiens, UniProt O75469); experiment: Activation of PXR relative to control; design: concentration or dose not given beside the values
# T1 sequence (O75469 whole entry): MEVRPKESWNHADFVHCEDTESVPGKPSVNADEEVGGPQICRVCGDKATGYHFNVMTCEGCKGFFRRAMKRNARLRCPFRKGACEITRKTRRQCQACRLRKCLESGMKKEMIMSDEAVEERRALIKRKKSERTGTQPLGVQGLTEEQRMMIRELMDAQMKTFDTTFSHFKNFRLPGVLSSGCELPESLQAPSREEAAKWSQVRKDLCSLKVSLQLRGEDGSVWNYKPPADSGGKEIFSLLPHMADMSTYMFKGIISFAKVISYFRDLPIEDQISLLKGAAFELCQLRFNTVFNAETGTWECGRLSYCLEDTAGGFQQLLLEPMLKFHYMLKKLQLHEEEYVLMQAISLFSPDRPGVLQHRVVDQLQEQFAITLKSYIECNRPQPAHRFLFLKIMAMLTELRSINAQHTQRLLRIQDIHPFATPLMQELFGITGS
# Outline: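 PXR activation measured with compound at 2 µM, expressed as % of control.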
# [4] = Oral bioavailability in rat at 2 mg/kg; type: ADME, organism-based; conditions: in vivo
# Outline: (§2)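 Rat PK: single iv dose of 0.5 mg/kg, with a separate oral dose of 2.0 mg/kg. Clearance, Vdss and half-life come from the iv arm. Oral AUC and %F come from the po arm.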
# Rattus norvegicus [5] = experiment: Ex vivo inhibition of 11beta-HSD1 in Sprague-Dawley rat assessed as inhibition of conversion of [3H]cortisone to [3H]cortisol at 100 mg/kg, po; type: functional
# Outline: (§3)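 Sprague–Dawley rats dosed orally at 4, 20 or 100 mg/kg; killed 2 h post-dose. Epididymal fat isolated and incubated in media containing [3H]-cortisone; rat 11β-HSD1 activity read as [3H]-cortisol formed. Reported as % inhibition over vehicle-dosed animals.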
# [6] = molecular target: 11-beta-hydroxysteroid dehydrogenase 1 (Rattus norvegicus, UniProt P16232); experiment: Inhibition of rat 11beta-HSD1 assessed as inhibition of conversion of [3H]cortisone to [3H]cortisol by scintillation proximity assay
# Sequence of 11-beta-hydroxysteroid dehydrogenase 1 (P16232 whole entry): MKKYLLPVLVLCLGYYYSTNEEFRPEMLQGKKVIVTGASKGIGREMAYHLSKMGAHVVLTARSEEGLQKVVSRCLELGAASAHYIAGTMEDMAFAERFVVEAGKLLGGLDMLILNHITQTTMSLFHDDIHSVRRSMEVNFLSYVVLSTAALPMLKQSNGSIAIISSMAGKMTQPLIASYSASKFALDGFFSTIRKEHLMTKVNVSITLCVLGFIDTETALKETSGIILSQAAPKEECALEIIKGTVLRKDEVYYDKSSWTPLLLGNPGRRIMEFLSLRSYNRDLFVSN
# Rattus norvegicus [7] = experiment: Ex vivo inhibition of 11beta-HSD1 in Sprague-Dawley rat assessed as inhibition of conversion of [3H]cortisone to [3H]cortisol at 20 mg/kg, po; type: functional; outline: as §3
# [8] = AUC in rat at 2 mg/kg, po; type: ADME, organism-based; design: dose 2 mg/kg, route oral; conditions: plasma; outline: as §2
# [9] = Clearance in rat at 0.5 mg/kg, iv and 2 mg/kg, po; type: ADME, organism-based; conditions: in vivo; outline: as §2
# [10] = Half life in rat at 0.5 mg/kg, iv; type: ADME, organism-based; design: dose 0.5 mg/kg, route intravenous; conditions: in vivo; outline: as §2
# Rattus norvegicus [11] = experiment: Ex vivo inhibition of 11beta-HSD1 in Sprague-Dawley rat assessed as inhibition of conversion of [3H]cortisone to [3H]cortisol at 4 mg/kg, po; type: functional; outline: as §3
# [12] = Volume of distribution at steady state in rat at 0.5 mg/kg, iv and 2 mg/kg, po; type: ADME, organism-based; conditions: in vivo, read-out: Vdss; outline: as §2
# Cynomolgus monkey = conditions: Macaca fascicularis; 4 to 100 mg/kg
# [13] = Inhibition of cynomolgus monkey 11beta-HSD1 assessed as inhibition of conversion of [3H]cortisone to [3H]cortisol by scintillation proximity assay; design: species or system Macaca fascicularis
# [14] = Plasma concentration in cynomolgus monkey at 100 mg/kg, po after 2 hrs by LC/MS/MS analysis; type: ADME, organism-based, Macaca fascicularis; design: dose 100 mg/kg, route oral
# Outline: (§4)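 Monkeys given oral doses of 4, 20 or 100 mg/kg in 1% methylcellulose/1% Tween 80 in sterile water, 5–6 animals per group. Plasma collected 2 h after dosing for drug concentration.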
# [15] = Clearance in cynomolgus monkey; type: ADME, organism-based, Macaca fascicularis; conditions: in vivo
# [16] = Plasma concentration in cynomolgus monkey at 20 mg/kg, po after 2 hrs by LC/MS/MS analysis; type: ADME, organism-based, Macaca fascicularis; design: dose 20 mg/kg, route oral; outline: as §4
# [17] = Plasma concentration in cynomolgus monkey at 4 mg/kg, po after 2 hrs by LC/MS/MS analysis; type: ADME, organism-based, Macaca fascicularis; design: dose 4 mg/kg, route oral; outline: as §4
# [18] = Bioavailability in cynomolgus monkey; type: ADME, organism-based, Macaca fascicularis; conditions: in vivo
SMILES,metabolised at 0.5 h [1],metabolised at 0.5 h [2],Activity [3],also measured
C[C@](O)(c1ccc(C(=O)N(C2CC2)[C@H]2CC[C@](CCC(N)=O)(c3ccc(F)cc3)CC2)cc1)C(F)(F)F,< 10%,< 10%,,
C[C@](O)(c1ccc(C(=O)N(C2CC2)[C@H]2CC[C@](CC#N)(c3ccccc3)CC2)cc1)C(F)(F)F,17%,19%,9%,
C[C@](O)(c1ccc(C(=O)N(C2CC2)[C@H]2CC[C@](CNS(C)(=O)=O)(c3ccccc3)CC2)cc1)C(F)(F)F,21%,< 10%,< 5%,
C[C@](O)(c1ccc(C(=O)N(C2CC2)[C@H]2CC[C@](CC(N)=O)(c3ccccc3)CC2)cc1)C(F)(F)F,< 10%,< 10%,< 5%,
C[C@](O)(c1ccc(C(=O)N(C2CC2)[C@H]2CC[C@](COC(N)=O)(c3cscn3)CC2)cc1)C(F)(F)F,< 10%,< 10%,,bioavailability [4]: 25%; inhibition in vivo at 100 mg/kg (Rattus norvegicus [5]): 75%; IC50 [6]: 30 nM; inhibition in vivo at 20 mg/kg (Rattus norvegicus [7]): 38%; AUC [8]: 618 ng·h/mL; clearance [9]: 13.7 mL/min/kg; half-life [10]: 4.5 h; inhibition in vivo at 4 mg/kg (Rattus norvegicus [11]): 6%; Vd [12]: 3.7 L/kg
CC(=O)NC[C@]1(c2ccccc2)CC[C@H](N(C(=O)c2ccc([C@](C)(O)C(F)(F)F)cc2)C2CC2)CC1,< 10%,< 10%,< 5%,
C[C@](O)(c1ccc(C(=O)N(C2CC2)[C@H]2CC[C@](CO)(c3ccccc3)CC2)cc1)C(F)(F)F,32%,10%,< 5%,
C[C@](O)(c1ccc(C(=O)N(C2CC2)[C@H]2CC[C@](CCC#N)(c3ccccc3)CC2)cc1)C(F)(F)F,51%,10%,,
C[C@](O)(c1ccc(C(=O)N(C2CC2)[C@H]2CC[C@](COC(N)=O)(c3ccccc3F)CC2)cc1)C(F)(F)F,< 10%,< 10%,,bioavailability [4]: 48%; inhibition in vivo at 100 mg/kg (Rattus norvegicus [5]): 70%; IC50 [6]: 144 nM; inhibition in vivo at 20 mg/kg (Rattus norvegicus [7]): 43%; AUC [8]: 6790 ng·h/mL; clearance [9]: 2.5 mL/min/kg; half-life [10]: 5.2 h; inhibition in vivo at 4 mg/kg (Rattus norvegicus [11]): 27%; Vd [12]: 1.28 L/kg
C[C@](O)(c1ccc(C(=O)N(C2CC2)[C@H]2CC[C@](COC(N)=O)(c3ccc(F)cn3)CC2)cc1)C(F)(F)F,< 10%,< 10%,,
C[C@](O)(c1ccc(C(=O)N(C2CC2)[C@H]2CC[C@](COC(N)=O)(c3ccc(F)cc3)CC2)cc1)C(F)(F)F,< 10%,< 10%,,
C[C@](O)(c1ccc(C(=O)N(C2CC2)[C@H]2CC[C@](COC(N)=O)(c3ccccc3)CC2)cc1)C(F)(F)F,< 10%,< 10%,< 5%,bioavailability [4]: 20%; inhibition in vivo at 100 mg/kg (Rattus norvegicus [5]): 71%; IC50 [6]: 86 nM; inhibition in vivo at 20 mg/kg (Rattus norvegicus [7]): 43%; AUC [8]: 2770 ng·h/mL; clearance [9]: 2.67 mL/min/kg; half-life [10]: 3.9 h; inhibition in vivo at 4 mg/kg (Rattus norvegicus [11]): 23%; Vd [12]: 1 L/kg
C[C@](O)(c1ccc(C(=O)N(C2CC2)[C@H]2CC[C@](CCO)(c3ccccc3)CC2)cc1)C(F)(F)F,< 10%,< 10%,6%,
C[C@](O)(c1ccc(C(=O)N(C2CC2)[C@H]2CC[C@](CCC(N)=O)(c3ccccc3)CC2)cc1)C(F)(F)F,< 10%,< 10%,< 5%,inhibition (Cynomolgus monkey): Active; IC50 [13]: 22 nM; concentration at 2 h [14]: 1710 ng/mL; clearance [15]: 1 mL/min/kg; concentration at 2 h [16]: 2000 ng/mL; concentration at 2 h [17]: 151 ng/mL; bioavailability [18]: 81%
C[C@](O)(c1ccc(C(=O)N(C2CC2)[C@H]2CC[C@](CCC(N)=O)(c3ccccn3)CC2)cc1)C(F)(F)F,< 10%,< 10%,,
C[C@](O)(c1ccc(C(=O)N(C2CC2)[C@H]2CC[C@](COC(N)=O)(c3ccccn3)CC2)cc1)C(F)(F)F,< 10%,< 10%,,bioavailability [4]: 64%; inhibition in vivo at 100 mg/kg (Rattus norvegicus [5]): 72%; IC50 [6]: 220 nM; inhibition in vivo at 20 mg/kg (Rattus norvegicus [7]): 44%; AUC [8]: 6180 ng·h/mL; clearance [9]: 3.5 mL/min/kg; half-life [10]: 4.2 h; inhibition in vivo at 4 mg/kg (Rattus norvegicus [11]): 14%; Vd [12]: 1.24 L/kg
C[C@](O)(c1ccc(C(=O)N(C2CC2)[C@H]2CC[C@](O)(C3CC3)CC2)cc1)C(F)(F)F,< 10%,< 10%,< 5%,
C[C@](O)(c1ccc(C(=O)N(C2CC2)[C@H]2CC[C@](CCC(N)=O)(c3ccccc3F)CC2)cc1)C(F)(F)F,< 10%,< 10%,,
